ChEMBL document CHEMBL2034888, “Synthesis, anticonvulsant activity, and neuropathic pain-attenuating activity of N-benzyl 2-amino-2-(hetero)aromatic acetamides” (Bioorg Med Chem, 2012)

Key:
Mus musculus [1] = test: Antinociceptive activity in ip dosed NMRI mouse neuropathic pain model assessed as protection against formalin-induced nociceptive behaviour after 30 mins; type: functional; conditions: 0.5 h
How it was run: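 Formalin test in adult male NMRI mice used as a prescreen for pain attenuation, 30 min after ip administration. ED50 in mg/kg was derived where possible. Otherwise the percent protected after a single stated dose was reported.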

Mus musculus [2] = test: Anticonvulsant activity in ip dosed NMRI mouse assessed as protection against maximal electroshock-induced seizure after 30 mins postdose; type: functional; conditions: 0.5 h
How it was run: (§1)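 Adult male NMRI mice given compound intraperitoneally; maximal electroshock seizure test run 30 min after dosing. Where a dose–response was run, ED50 in mg/kg was derived. Otherwise a minimal active dose was reported, or the percentage of mice protected at a single dose.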

Mus musculus [3] = test: Anticonvulsant activity in ip dosed NMRI mouse assessed as protection against 6 Hz psychomotor seizure after 30 mins; type: functional; conditions: 0.5 h
How it was run: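 Adult male NMRI mice dosed ip. Psychomotor seizures were induced by 6 Hz stimulation at 44 mA, 30 min after administration. ED50 in mg/kg was derived where determinable, otherwise a minimal active dose was reported.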

Mus musculus [4] = test: Toxicity in ip dosed NMRI mouse assessed as writhings at 130 mg/kg, ip after 30 mins; type: organism-based; parameters: dose 130 mg/kg, route intraperitoneal; conditions: in vivo, 0.5 h
How it was run: (§2)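 Adult male NMRI mice were dosed ip. Whole-animal pharmacological observation was made at the stated mg/kg dose, recording tremors, convulsions, writhing, impaired gait or mortality. Timing was 30 min post-dose.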

Mus musculus [5] = test: Toxicity in ip dosed NMRI mouse assessed as convulsions at 130 mg/kg, ip after 30 mins; type: organism-based; parameters: dose 130 mg/kg, route intraperitoneal; conditions: in vivo, 0.5 h; how it was run: as §2
[6] = Neurotoxicity in ip dosed NMRI mouse after 30 mins by rotorod test; type: toxicity, organism-based; conditions: in vivo
How it was run: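 Neurological impairment was scored by rotorod in adult male NMRI mice 30 min after ip dosing. TD50 in mg/kg was derived where possible, otherwise the maximal tolerated dose was given.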

Mus musculus [7] = test: Protective index, ratio of TD50 for NMRI mouse to ED50 for antinociceptive activity in ip dosed NMRI mouse neuropathic pain model; type: functional
Mus musculus [8] = test: Protective index, ratio of TD50 for NMRI mouse to ED50 for anticonvulsant activity in ip dosed NMRI mouse by maximal electroshock seizure test; type: functional
Mus musculus [9] = test: Toxicity in ip dosed NMRI mouse assessed as tremors at 100 mg/kg, ip after 30 mins; type: organism-based; parameters: dose 100 mg/kg, route intraperitoneal; conditions: in vivo, 0.5 h; how it was run: as §2
Mus musculus [10] = test: Anticonvulsant activity in NMRI mouse assessed as protection against maximal electroshock-induced seizure at 140 mg/kg, ip after 30 mins; type: functional; conditions: route intraperitoneal; how it was run: as §1
Mus musculus [11] = test: Toxicity in ip dosed NMRI mouse assessed as impaired gait at 100 mg/kg, ip after 30 mins; type: organism-based; parameters: dose 100 mg/kg, route intraperitoneal; conditions: in vivo, 0.5 h; how it was run: as §2
[12] = Neurotoxicity in ip dosed albino CF-1 mouse by rotorod test; type: toxicity, organism-based; conditions: in vivo
Mus musculus [13] = test: Anticonvulsant activity in ip dosed albino CF-1 mouse assessed as protection against maximal electroshock-induced seizure after 0.5 hrs; type: functional; conditions: albino CF-1, ip
Mus musculus [14] = test: Anticonvulsant activity in ip dosed albino CF-1 mouse assessed as protection against maximal electroshock-induced seizure; type: functional; conditions: albino CF-1, ip
[15] = Neurotoxicity in ip dosed albino CF-1 mouse by horizontal screen test; type: toxicity, organism-based; conditions: in vivo
[16] = Neurotoxicity in ip dosed albino CF-1 mouse after 30 mins by rotorod test; type: toxicity, organism-based; conditions: in vivo

Row | Structure (SMILES) | ED50 (Mus musculus [1]) [mg/kg] | ED50 (Mus musculus [2]) [mg/kg] | ED50 (Mus musculus [3]) [mg/kg] | ED50 (Mus musculus [13]) [mg/kg] | also measured
1 | NC(C(=O)NCc1ccccc1)c1ccc2ccccc2n1 (racemic) | 54 | > 41 | > 130 | – | Activity (Mus musculus [4]): Toxic; Activity (Mus musculus [5]): Toxic
2 | NC(C(=O)NCc1ccccc1)c1cnc2ccccc2n1 (racemic) | 42 | > 120 | > 120 | – | –
3 | NC(C(=O)NCc1ccccc1)c1ccco1 (racemic) | 29 | 85 | > 150 | – | TD50 at 0.5 h [6]: > 150 mg/kg; Ratio TD50/ED50 (Mus musculus [7]): >5.1; Ratio TD50/ED50 (Mus musculus [8]): >1.8
4 | Cc1ccc(C(N)C(=O)NCc2ccccc2)o1 (racemic) | > 78 | – | > 140 | – | minimal effective dose (Mus musculus [2]; read-out: MED): 100 mg/kg; Activity (Mus musculus [9]): Toxic; Activity (Mus musculus [10]): 100%; Activity (Mus musculus [11]): Toxic
5 | CC(=O)NC(C(=O)NCc1ccccc1)c1cccs1 (racemic) | – | – | – | 45 | TD50 [12]: 30 mg/kg
6 | CC(=O)NC(C(=O)NCc1ccccc1)c1cc2ccccc2s1 (racemic) | – | – | – | – | ED50 (Mus musculus [14]): 100 mg/kg; TD50 [12]: 100 mg/kg
7 | CC(=O)NC(C(=O)NCc1ccccc1)c1ccccc1 (racemic) | – | – | – | 32 | TD50 [15]: > 40 mg/kg
8 | CC(=O)NC(C(=O)NCc1ccccc1)c1ccco1 (racemic) | – | – | – | 10 | TD50 at 0.5 h [16]: 40 mg/kg
9 | CC(=O)NC(C(=O)NCc1ccccc1)c1ccccn1 (racemic) | – | – | – | 11 | TD50 [12]: 25 mg/kg
10 | CC(=O)NC(C(=O)NCc1ccccc1)c1cnccn1 (racemic) | – | – | – | 15 | TD50 at 0.5 h [16]: 58 mg/kg
11 | CC(=O)NC(C(=O)NCc1ccccc1)c1nccs1 (racemic) | – | – | – | 12 | TD50 at 0.5 h [16]: 69 mg/kg
12 | CC(=O)NC(C(=O)NCc1ccccc1)c1ccc(C)o1 (racemic) | – | – | – | 19 | TD50 at 0.5 h [16]: 75 mg/kg
13 | COC[C@@H](NC(C)=O)C(=O)NCc1ccccc1 [LACOSAMIDE] | 15 | 3.3 | 10 | – | Ratio TD50/ED50 (Mus musculus [7]): 1.3; Ratio TD50/ED50 (Mus musculus [8]): 5.8
14 | CCC1(c2ccccc2)C(=O)NC(=O)NC1=O [PHENOBARBITAL] | – | 22 | – | – | –
15 | CCCC(CCC)C(=O)[O-].[Na+] [VALPROATE SODIUM] | – | 270 | – | – | –
